Assay outcomes as filed in PubChem.
Most compounds without a hit are left out; they make up all but 1.4% or so of the library.
FXIa inh 1536: factor XIa (human) inhibition. P03951. inhibition, % at 5 µM. 220,000 compounds, 0.14% hits. purified FXIa, Boc-Glu-Ala-Arg-AMC fluorogenic substrate. AID 798;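 active = inhibition of at least 40%; inactive = inhibition below 40%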;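 note: fluorescence of freed AMC excited at 355 nm; 0% = enzyme without compound and 100% = no enzyme blank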
Target sequence (P03951 19-387 limits assumed): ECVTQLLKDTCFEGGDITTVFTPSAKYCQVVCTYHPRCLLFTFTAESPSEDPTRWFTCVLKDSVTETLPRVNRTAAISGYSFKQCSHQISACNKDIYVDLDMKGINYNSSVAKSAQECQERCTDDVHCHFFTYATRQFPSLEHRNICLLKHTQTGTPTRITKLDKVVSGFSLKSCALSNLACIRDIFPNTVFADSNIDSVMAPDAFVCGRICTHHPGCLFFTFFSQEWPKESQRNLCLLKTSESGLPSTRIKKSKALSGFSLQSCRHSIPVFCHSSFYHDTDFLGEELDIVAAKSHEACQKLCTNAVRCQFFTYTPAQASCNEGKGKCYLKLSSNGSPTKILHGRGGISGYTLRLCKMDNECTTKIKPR
Target sequence (P03951 388-625 limits assumed): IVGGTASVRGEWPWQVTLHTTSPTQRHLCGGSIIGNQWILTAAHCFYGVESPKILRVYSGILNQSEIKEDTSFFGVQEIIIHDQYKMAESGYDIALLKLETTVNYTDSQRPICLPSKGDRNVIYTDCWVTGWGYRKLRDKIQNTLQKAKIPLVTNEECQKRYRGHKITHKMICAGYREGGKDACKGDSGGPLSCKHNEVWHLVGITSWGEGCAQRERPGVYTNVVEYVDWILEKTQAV
FXIIa inh: blocks human coagulation factor XIIa protease activity; 220,000 compounds, 0.3% hits; purified FXIIa, Boc-QGR-AMC fluorogenic substrate, 2 h; inhibition, % at 5 µM; in the data active = inhibition above about 40%;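 note: 0% = enzyme with no compound and 100% = blank without enzyme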
Thrombin inh: thrombin (human) inhibition | P00734 | alpha-thrombin, Boc-VPR-AMC fluorogenic substrate cleavage | inhibition, % at 5 µM | 220,000 compounds, 0.26% hits | AID 1046;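 active = inhibition at or above 40%; inactive = inhibition below 40%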;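 note: 0% = enzyme with no compound and 100% = wells without enzyme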
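System: human alpha-thrombin protein; Compound dosing: one concentration per compound, 5 µM, with 0.2% DMSO; Timing: reaction at room temperature; Technique: AMC fluorescence, 355/460 nm; Controls: enzyme without compound as high, wells lacking enzyme as low.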
KLK5 inh: inhibitors of human kallikrein 5 | Q9Y337 | recombinant hK5, fluorogenic AMC substrate cleavage | inhibition, % at 5 µM | 210,000 compounds, 0.59% hits;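 active = inhibition of 40% or more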;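 note: 0% = enzyme controls without compound and 100% = no-enzyme blanks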
Calpain2 inh: inhibitors of pig calpain II; purified calpain II, fluorogenic peptide substrate, 30 min; inhibition, % at 16 µM; 220,000 compounds, 0.37% hits; AID 1236;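 active = inhibition above about 50%, limit read from the data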
An asterisk follows results filed as active; . = not tested or not shown.

SMILES	FXIa inh 1536	FXIIa inh	Thrombin inh	KLK5 inh	Calpain2 inh
CCN(CC)S(=O)(=O)c1ccc(OCCNS(C)(=O)=O)cc1	1.3	12.7	1.7	.	4.0
COc1ccc(NC(=O)CN2CCN(c3nc(-c4ccc(F)cc4)cs3)CC2)c(OC)c1	3.2	11.7	-1.7	7.0	56.4*
O=C1CC2C(CC(OC(=O)c3ccc(-c4ccccc4)cc3)C2CO)O1 (stereo unspecified)	-6.8	8.1	-1.6	-7.7	-4.3
COc1cc(N2C(=O)C=CC2=O)c(OC)cc1Cl	-9.8	5.4	-0.3	-11.4	-23.6
Cc1cc(NC(=O)NC(C(F)(F)F)C(F)(F)F)no1	0.1	9.6	-1.8	14.5	-20.8
Cc1ccc(NC(=S)N2CCCCC2CO)cc1C (stereo unspecified)	-2.7	1.0	-4.7	-7.2	-20.7
COc1cccc2cc(C(=O)NCC3CCCO3)c(=O)oc12 (stereo unspecified)	13.8	16.8	104.0*	44.0*	-30.0
CC(=O)c1ccc2c(c1)Nc1ccccc1S2	-4.8	1.0	-3.3	14.5	6.9
NC(=O)c1c(N)sc2c1CCCCC2	11.4	28.1	-3.0	3.8	-23.2
CCOC(=O)[C@H]1O[C@@H]1C(=O)N[C@@H](CC(C)C)C(=O)NCCC(C)C	.	.	.	.	96.8*
CC(=O)c1cn(CCC(C)C)c(=O)[nH]c1=O	5.9	10.3	-7.9	-1.6	19.8
CC(C)C(=O)n1nc(-c2cccnc2)nc1NCc1ccc(F)cc1	3.1	0.6	99.8*	.	5.0
C=CCSc1nc2ccsc2c(=O)n1-c1cccnc1	-1.7	0.7	-1.0	-12.8	16.3
O=C(CN1CCN(c2ccc(Cl)cc2[N+](=O)[O-])CC1)N1CCOCC1	3.6	6.7	-7.5	1.8	-0.1
COc1ccc(-c2cn3cccc(C)c3n2)cc1F	31.6	21.4	13.3	40.8*	-50.1
Cc1ccc(C)c(C2=CSC3=NS(=O)(=O)CCN23)c1	6.0	-5.6	-18.8	6.1	10.5
O=C1CC(c2ccccc2)CC(O)=C1C=NCCN1CCN(C(=S)Nc2cccc(Cl)c2)CC1 (stereo unspecified)	-0.2	14.2	7.4	43.5*	15.2
COc1ccccc1-c1nc(COc2ccc(Cl)cc2Cl)no1	0.7	7.0	6.0	-5.5	0.4
O=C(c1ccccc1)N(Cc1ccccc1)c1ccccn1	1.8	14.3	-8.9	-13.5	17.2
CCCn1c2c(c(O)c(C(=O)Nc3nccs3)c1=O)CCCC2	-4.5	14.8	100.6*	32.6	-46.3
C=C(C)COc1ccc(-c2[nH]ncc2Oc2cccc(OC)c2)c(O)c1	2.3	29.4	20.1	62.7*	57.3*
Cc1cc(C)nc(Sc2ncnc(N)c2[N+](=O)[O-])n1	-6.1	-7.5	-3.1	-22.1	19.0
COc1ccc(CNC(=O)CSCc2ccccc2Cl)cc1	-10.4	3.1	-8.8	-7.7	33.3
Cn1c(SCC(=O)Nc2cccc(C(=O)O)c2)nnc1-c1cc2cc(Br)ccc2o1	-5.2	8.8	-2.2	-27.4	-88.9
COCCN=c1scc(-c2cccs2)n1/N=C/c1ccc(O)c(O)c1O	0.8	9.9	-12.3	-32.4	65.2*
SMILES	FXIa inh 1536	FXIIa inh	Thrombin inh	KLK5 inh	Calpain2 inh
Cc1ccc(OCC(=O)NNC(=O)C(C)Sc2ncnc3sc(C)c(C)c23)cc1 (stereo unspecified)	-7.1	9.2	-1.9	-166.7	91.0*
C=CCNC(=S)N/N=C/c1cccc([N+](=O)[O-])c1	7.7	9.1	.	-0.5	63.5*
CC(=O)Nc1cccc(NC(=O)C2CCCN2C(=O)Nc2cccc(C)c2)c1 (stereo unspecified)	11.9	11.0	14.5	40.7*	13.1
Cc1ccccc1OCCCC(=O)Nc1nccs1	-5.6	2.3	-8.3	-29.5	-26.9
CCOc1ccc2[nH]c(=O)c(C(c3nnnn3C3CCCCC3)N3CCN(C)CC3)cc2c1 (stereo unspecified)	36.2	48.3*	2.5	-31.9	-88.1
COc1ccccc1NC(=O)N1CCCC1C(=O)NC1CCCCC1 (stereo unspecified)	11.0	14.7	53.6*	22.4	7.6
CC(=O)NC1CSCC1OC(C)=O (stereo unspecified)	10.1	23.1	32.4	67.1*	10.6
COc1ccc(C)cc1NC(=S)NC12CN3CN(CN(C3)C1)C2	-2.0	5.5	-3.8	-2.6	-22.8
OCCNC(=S)Nc1cc(Cl)cc(Cl)c1	-5.5	-2.5	-6.1	-7.2	19.9
CC(C)(C)SCCNS(=O)(=O)c1ccc2ccccc2c1	7.3	12.0	-1.8	-15.1	49.5
O=C(C1CCN(c2ccc(N3CCOCC3)nn2)CC1)N1CCN(c2ccc(F)cc2)CC1	-6.2	-9.7	-0.1	105.7*	.
c1ccc(-c2ccc(C(c3ccccc3)n3ccnc3)cc2)cc1 (stereo unspecified)	19.3	25.7	.	-11.4	52.9*
Cc1c(C=O)c2ccccn2c1C(=O)c1cccs1	-1.0	10.3	-3.1	1.0	-18.9
CN(c1ccccc1)P(=O)(N(C)c1ccccc1)N(C)c1ccccc1	-5.3	3.0	-7.7	-0.3	0.5
COc1ccc(CCCc2n[nH]c(=S)n2C)cc1C	29.6	30.3	9.0	42.9*	25.9
Cc1ccc(-n2[nH]c(C)c(C=Nc3ccc(S(=O)(=O)N4CCOCC4)cc3)c2=O)c(C)c1	-5.1	2.0	-4.5	-19.4	20.8
Nc1sc2c(c1C(=O)NC1CCS(=O)(=O)C1)CCC2 (stereo unspecified)	6.8	20.2	19.3	45.0*	-33.6
CC(C)(C)c1ccc(C(=O)Cn2nc(C(=O)O)c3ccccc3c2=O)cc1	30.4	12.4	29.0	43.8*	9.6
CN(C)/C(CN1CCN(C=O)CC1)=C1\N=C(c2ccccc2)OC1=O	4.2	2.1	9.2	66.5*	25.5
Cc1ccc(S(=O)(=O)N2CCN(CC(=O)N(CC(C)C)c3c(N)n(CC(C)C)c(=O)[nH]c3=O)CC2)c(C)c1	-2.7	11.7	-8.3	-0.1	-10.2
CC(=O)Nc1ccccc1OCC(=O)N(Cc1ccccc1)C(C)C	-5.7	3.7	-9.2	-6.7	-4.7
Cn1cnnc1SCC(=O)Nc1ccc(Cl)c(S(=O)(=O)N2CCOCC2)c1	-2.3	0.2	-4.5	-5.5	15.4
Nc1ccc(O)c2c1C(=O)c1ccccc1C2=O	11.9	0.1	3.1	-27.7	-13.7
Cc1ccc(C2CC(=O)C(C=NCCN3CCN(C(=S)Nc4ccc(F)cc4)CC3)=C(O)C2)cc1 (stereo unspecified)	-2.5	6.5	-8.2	-3.1	-0.7
CC(=O)n1nc(-c2ccc(C)cc2)nc1NCc1ccco1	-0.6	10.4	68.9*	5.8	-7.3
SMILES	FXIa inh 1536	FXIIa inh	Thrombin inh	KLK5 inh	Calpain2 inh
Cc1ccc(CSc2nnc(-c3ccncc3)n2CC2CCCO2)cc1 (stereo unspecified)	8.5	25.9	18.9	80.8*	15.6
Cn1c(C(=O)N2CCCCCC2)cc2c(=O)n(C)c3ccccc3c21	4.5	19.1	-0.4	-13.1	12.1
O=C(c1ccc(Cl)c([N+](=O)[O-])c1)N1CCN(Cc2ccc3c(c2)OCO3)CC1	-3.4	8.2	1.3	-28.0	5.7
OCCN1CCN(c2nc(-c3ccccc3)c3cc(Cl)ccc3n2)CC1	3.6	17.2	0.1	-4.0	-310.4
CCc1nc2ccccc2c(C(=O)O)c1C	-0.2	-3.4	1.6	-3.3	8.8
CCOc1ccc(N(CC(=O)Nc2ccc3c(c2)OCCO3)S(=O)(=O)c2c(C)noc2C)cc1	19.4	40.8*	20.7	29.8	2.8
